Bioassay records: PubChem BioAssay, several laboratories
Compounds with a hit are over-represented: about 4.1% of the library has one in this group of screens.
ROMK mod: modulates human ROMK potassium channel activity; B-score at 10 µM; Tet-inducible ROMK, thallium flux fluorescence; actives lie on both sides; AID 1918; 130,000 compounds, 2% hits; P48048;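 active = signal ratio slope over the read window, or its plate-corrected B-score, at least 3 SD from the plate mean, either direction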;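 also: B-score of the F/F0 ratio slope over 7 to 12 s after thallium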
Autophagy HCS: modulators of autophagy | MEF GFP-LC3 puncta imaging; test concentration mostly 10 µM | calls only at 10 µM (by protocol) | 190,000 compounds, 0.98% hits;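 active = percentage of spot-positive cells more than 3 SD above its plate mean, without a fluorescence outlier flag or 80% toxicity; inconclusive = no clear call, values can overlap the other calls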;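 also: spot-positive cell cutoff set from DMSO-treated cells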
Dynein cargo inh: blocks dynein driven cargo transport along microtubules; 3617.4 mouse cells, GR-EGFP nuclear translocation imaging; test concentration mostly 20 µM; stimulated with dexamethasone, 1 µM; stronger effect = lower value; z-score, hits read low; 220,000 compounds, 0.47% hits;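 active = plate z-score of nuclear minus cytoplasmic receptor signal below a set negative limit, without overly bright fluorescence or cell loss, cut at about -3.5 in these data, passing the limit was not always enough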;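 also: z-score of nuclear minus cytoplasmic ring GR-EGFP intensity difference per well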
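Also added – dexamethasone, 1.0 µM final · Buffer or medium – tet-free, stripped-serum medium · Schedule – induction 48 h, compound 1 h, agonist 30 min · Detection – formaldehyde fixation, Hoechst nuclear stain, 10x automated fluorescence imaging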
DTT redox prof: compounds producing H2O2 with reducing agent – biochemical, NIH compound library profiling, artefact control for MLSCN library redox annotation, primary screen; activation, % at 10 µM; 200,000 compounds, 0.03% hits; AID 878; DTT-dependent redox cycling H2O2, phenol red/HRP absorbance; 100% = 100 µM peroxide control, 0% = buffer;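 active = activation of at least 50% relative to the plate's high and low controls in the primary single-dose screen; inactive = activation below 50%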;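 also: compound incubated with DTT at 0.8 mM final as the reducing agent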
Cl transport mod: modulates chloride dependent transport by human KCC2; Q9H2X9; KCC2 cells, thallium flux FluoZin-2 fluorescence; B-score of Tl+ flux slope (higher = more flux/activation; lower = inhibition) at 10 µM; 190,000 compounds, 2.2% hits;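 active = thallium flux slope and its plate-corrected score both differing from the plate sample mean at a set confidence after two filtering rounds, in either direction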;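 also: slope of fluorescence scaled to starting intensity during 10 to 20 s after thallium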
Target sequence (Q9H2X9 whole entry, looked up): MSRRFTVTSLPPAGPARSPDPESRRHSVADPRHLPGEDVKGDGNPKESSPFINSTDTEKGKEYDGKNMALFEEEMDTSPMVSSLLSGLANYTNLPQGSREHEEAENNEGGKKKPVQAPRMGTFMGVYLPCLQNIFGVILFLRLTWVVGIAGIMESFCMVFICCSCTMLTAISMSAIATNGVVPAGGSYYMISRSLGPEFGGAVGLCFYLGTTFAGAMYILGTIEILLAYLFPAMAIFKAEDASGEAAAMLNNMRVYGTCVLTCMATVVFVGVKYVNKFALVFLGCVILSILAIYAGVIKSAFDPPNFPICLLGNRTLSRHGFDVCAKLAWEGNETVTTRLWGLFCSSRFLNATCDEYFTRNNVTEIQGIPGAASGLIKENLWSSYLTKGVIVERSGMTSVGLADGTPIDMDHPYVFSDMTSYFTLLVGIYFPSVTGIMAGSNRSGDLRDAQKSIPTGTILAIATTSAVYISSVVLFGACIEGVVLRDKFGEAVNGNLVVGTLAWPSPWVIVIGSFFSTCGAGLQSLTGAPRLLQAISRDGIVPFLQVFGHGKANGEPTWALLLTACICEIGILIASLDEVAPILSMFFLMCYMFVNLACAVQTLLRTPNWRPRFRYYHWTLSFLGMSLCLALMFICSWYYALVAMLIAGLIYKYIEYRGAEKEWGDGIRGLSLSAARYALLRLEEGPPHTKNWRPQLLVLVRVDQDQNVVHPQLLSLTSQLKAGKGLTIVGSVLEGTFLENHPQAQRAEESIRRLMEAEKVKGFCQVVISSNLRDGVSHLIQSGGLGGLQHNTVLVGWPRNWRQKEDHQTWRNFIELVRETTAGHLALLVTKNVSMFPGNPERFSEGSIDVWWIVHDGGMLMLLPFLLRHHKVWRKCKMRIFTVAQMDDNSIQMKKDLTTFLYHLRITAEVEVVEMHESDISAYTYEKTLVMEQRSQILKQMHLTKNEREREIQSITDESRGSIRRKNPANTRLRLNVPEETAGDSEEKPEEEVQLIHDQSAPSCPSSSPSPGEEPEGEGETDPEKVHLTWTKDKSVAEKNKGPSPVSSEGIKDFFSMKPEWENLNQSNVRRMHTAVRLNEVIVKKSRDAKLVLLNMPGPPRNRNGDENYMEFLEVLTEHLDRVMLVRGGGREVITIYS
DTT redox conf: redox cycling H2O2 generation, confirmed | 60 compounds, 40% hits | shares compounds with DTT redox prof | DTT-dependent redox cycling H2O2, phenol red-HRP absorbance | EC50, µM;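 active = EC50 under a set limit for hydrogen peroxide production with the reducing agent DTT present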
Dynein inh conf: dynein cargo transport inhibition, confirmation; shares compounds with Dynein cargo inh; 3617.4 GR-EGFP nuclear translocation imaging, dexamethasone-induced; 1,000 compounds, 69% hits; calls only at 20 µM; AID 463116;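 active = inhibition of receptor movement into the nucleus at or above a set limit in both runs, with normal cell brightness and cell count; inconclusive = limit reached in only one run, brightness and count normal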;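 also: dexamethasone at 1 µM final in well for 30 min; nuclear minus cytoplasmic GR-EGFP mean intensity difference in channel 2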
Numbers without * were called inactive; i = inactive; ? = inconclusive; nt = not tested or not shown; + = active, no number.

SMILES	ROMK mod	Autophagy HCS	Dynein cargo inh	DTT redox prof	Cl transport mod	others
COc1cccc(N2C(=O)NC(=O)/C(=C/c3ccc([N+](=O)[O-])s3)C2=O)c1	-1.3	nt	-5.6*	nt	-0.075	Dynein inh conf=+
O=C1NC(=O)N(Cc2ccccc2)C(=O)/C1=C/C=C/c1ccco1	nt	nt	-6*	nt	nt	Dynein inh conf=+
COC(=O)[C@@]1(C#N)[C@@H]2C=CC(C(C)=O)=CN2[C@@H](C(N)=O)[C@@H]1c1ccc(F)cc1	nt	nt	-0.99	nt	-0.046
Cc1ccc(CN2C3CCCC2CC(NC(=O)Nc2cccc(F)c2)C3)cc1 (centres undefined)	-3.2	+	-0.25	5	-0.23
COc1cc(CC2(CCc3ccncc3)C(=O)N(C)C(=O)N(C)C2=O)cc(OC)c1OC	-0.041	i	0.73	-1	0.44
CC(C)n1c(O)c(C2c3cc(Cl)ccc3Oc3[nH]c(=O)n(C(C)C)c(=O)c32)c(=O)[nH]c1=O (centres undefined)	nt	nt	-5.3*	nt	nt	Dynein inh conf=+
CCCCn1c(NC(=O)c2ccco2)c(C(=O)OCC)c2nc3ccccc3nc21	nt	i	2.2	81*	-0.76	DTT redox conf=>50
COc1ccc(CN2C(=O)NC(=O)/C(=C/c3ccc([N+](=O)[O-])s3)C2=O)cc1	nt	nt	-4.3*	nt	-0.75	Dynein inh conf=+
Cc1nccn1Cc1ccc(Cl)nc1	0.14	i	-1.2	1	-0.043
O=C1NC2NC(=O)N([N+](=O)[O-])C2N1 (centres undefined)	nt	nt	-0.19	nt	0.39
c1ccc2c(CNC3CCCCC3)c[nH]c2c1	-0.97	i	-0.93	0	-5.1*
CCn1nc(/C=C/c2ccccc2)nc2c(=O)n(C)c(=O)nc1-2	nt	i	-1.5	152*	0.85	DTT redox conf=>50
O=C1NC(=O)N(c2ccc3c(c2)OCO3)C(=O)/C1=C\c1ccc(-c2ccccc2C(=O)O)o1	nt	nt	0.39	nt	nt
CC(C)c1ccc(N2C(=O)NC(=O)/C(=C\C=C\c3ccco3)C2=O)cc1	-0.34	i	-3.9*	-1	0.66	Dynein inh conf=+
O=C1C2CCN(CC2)C1Cc1ccc(OCc2ccccc2)cc1 (centres undefined)	-0.98	i	-0.073	-1	-0.5
Cc1cccnc1NC1=NCC(C)S1 (centres undefined)	nt	i	-0.48	71*	0.76	DTT redox conf=>50
CCC(=NCc1cc(OC)cc(OC)c1)c1c(O)n(C)c(=O)n(C)c1=O	nt	i	-0.67	-2	-1.2
Cc1ccc(S(=O)(=O)N(c2cc(Cl)c(O)c(Cl)c2)P(=O)(OC(C)C)OC(C)C)cc1	0.18	i	-0.42	-1	-0.48
O=C(NCCCN1CCOCC1)C(Cl)(Cl)Cl	0.055	i	-0.081	0	-0.21
CC(=O)c1c(O)n(-c2cccc(Cl)c2)c(=O)[nH]c1=O (tested in a mixture with another compound)	0.2	nt	-0.03	nt	1.1
COc1ccccc1N1C(=O)NC(=O)/C(=C/c2ccc([N+](=O)[O-])s2)C1=O	nt	nt	-5.8*	nt	0.89	Dynein inh conf=+
O=C1NC(=O)N(c2ccc3c(c2)OCO3)C(=O)/C1=C/c1ccc(N2CCCCC2)o1	-3.6*	i	0.28	-4	nt
CCOC(=O)c1nc2ccccc2c(=O)n1-c1ccc(C)cc1	0.41	i	-0.73	0	-0.27
C/C(=N\NC(=S)Nc1ccccc1)c1c(O)n(C)c(=O)n(C)c1=O	0.6	+	-0.92	0	0.51
CCn1c(O)c(C=NCCN2CCOCC2)c(=O)n(CC)c1=S	nt	nt	-0.28	nt	-0.63
SMILES	ROMK mod	Autophagy HCS	Dynein cargo inh	DTT redox prof	Cl transport mod	others
O=C(Nc1ccc2ccccc2c1)N1C[C@H]2C[C@@H](C1)c1cccc(=O)n1C2	0.41	nt	0.95	nt	0.5
CN1C(=O)C(=Cc2ccc(N3CCCCC3)o2)C(=O)N(C)C1=S	-4.9*	i	-0.76	-4	nt
CC(=O)OC1N=C(c2ccccc2Cl)c2cc(Br)ccc2NC1=O (centres undefined)	1.7	nt	0.89	nt	-0.34
COc1ccc(N2C(=O)NC(=O)/C(=C/c3ccc([N+](=O)[O-])s3)C2=O)cc1	nt	nt	-5.3*	nt	1.4	Dynein inh conf=+
COc1ccc(N2C(=O)/C(=C/C=C/c3ccccc3[N+](=O)[O-])C(=O)NC2=S)cc1	-0.44	i	-3.5	0	-1.3
CC(C)CCn1c(=O)c(C(=O)Nc2ccccc2S(N)(=O)=O)c(O)c2ccccc21	nt	i	-0.55	1	6.6*
CCN(CC)c1ccc(C=C2C(=O)N(C)C(=S)N(C)C2=O)o1	-1.1	i	-0.4	0	-3
CC(=O)OC(C)(C)/C=C/C(=O)[C@](C)(O)[C@H]1[C@H](O)C[C@@]2(C)[C@@H]3CC=C4[C@H](C[C@H](O)C(=O)C4(C)C)[C@]3(C)C(=O)C[C@]12C	4.7*	?	-3.7*	1	1.3	Dynein inh conf=?
CCOC(=O)c1nc2ccccc2c(=O)n1-c1cccc(C)c1	1.1*	i	0.39	0	1.4
CC(C)Cc1nnc(NC(=O)CCC(=O)N2CCC3(CC2)OCCO3)s1	1	nt	0.47	nt	0.58
COc1ccc(N2C(=O)NC(=O)/C(=C\c3ccc([N+](=O)[O-])s3)C2=O)cc1	-1.5	i	-7.1*	-1	2.2	Dynein inh conf=+
CCOC(=O)c1c(-n2c(C)cc(C=C3C(=O)NC(=S)NC3=O)c2C)sc2c1CCCC2	nt	i	-4.6*	3	nt	Dynein inh conf=+
CN(N)N=Nc1nc2c([nH]1)c(=O)n(C)c(=O)n2C	nt	nt	0.25	nt	2.5
COc1ccc(/C=C2/C(=O)NC(=S)N(C3CC3)C2=O)cc1CN1C(=O)c2ccccc2C1=O	nt	i	-3.6*	0	-0.14
C=CCN1C(=O)NC(=O)/C(=C/c2cnc(SC)nc2)C1=O	nt	i	-0.32	-2	nt
CCn1c(O)c(/C=N/N2CCOCC2)c(=O)n(CC)c1=S	nt	i	-0.029	0	-0.083
CCN(CC)c1ccc(N=Cc2c(O)n(-c3ccccc3C)c(=O)[nH]c2=O)cc1	1.1	i	-0.62	2	nt
COc1ccc(Cn2c(O)c(C=NCCN3CCOCC3)c(=O)[nH]c2=O)cc1	0.078	i	-0.4	2	9.1*
C=C1C(=O)O[C@@H]2C[C@@H](C)[C@@H]3C=CC(=O)[C@@]3(C)[C@@H](O)[C@H]12	nt	nt	-3.6*	nt	-0.2
CCC(=O)OC1(Cc2ccc(CC)cc2)CC(C)N(C)CC1C (centres undefined)	-1.8	nt	-0.063	nt	0.14
c1ccc(-c2ccc(-c3n(-c4ccccn4)c4ccccc4[n+]3-c3ccccn3)cc2)cc1	-1.5	+	1.5	0	0.013
O=c1[nH]c(=O)n(C2CCCCC2)c(O)c1/C=C/C=Nc1ccccc1	nt	nt	-0.59	nt	0.16
